Source: ChEMBL document CHEMBL1641376, “Novel bis-, tris-, and tetrakis-tertiary amino analogs as antagonists at neuronal nicotinic receptors that mediate nicotine-evoked dopamine release” (Bioorg Med Chem Lett, 2011)

Columns and labels:
Assay type in all cases: functional, tissue-based
[1] = target: Neuronal acetylcholine receptor subunit alpha-6 (Rattus norvegicus) (UniProt P43143); assay: Antagonist activity at alpha6 nAChR in rat striatum assessed as inhibition of nicotine-induced [3H]dopamine release relative to nicotine
Neuronal acetylcholine receptor subunit alpha-6 (Rattus norvegicus), sequence (P43143 whole entry, the tested form may be a part): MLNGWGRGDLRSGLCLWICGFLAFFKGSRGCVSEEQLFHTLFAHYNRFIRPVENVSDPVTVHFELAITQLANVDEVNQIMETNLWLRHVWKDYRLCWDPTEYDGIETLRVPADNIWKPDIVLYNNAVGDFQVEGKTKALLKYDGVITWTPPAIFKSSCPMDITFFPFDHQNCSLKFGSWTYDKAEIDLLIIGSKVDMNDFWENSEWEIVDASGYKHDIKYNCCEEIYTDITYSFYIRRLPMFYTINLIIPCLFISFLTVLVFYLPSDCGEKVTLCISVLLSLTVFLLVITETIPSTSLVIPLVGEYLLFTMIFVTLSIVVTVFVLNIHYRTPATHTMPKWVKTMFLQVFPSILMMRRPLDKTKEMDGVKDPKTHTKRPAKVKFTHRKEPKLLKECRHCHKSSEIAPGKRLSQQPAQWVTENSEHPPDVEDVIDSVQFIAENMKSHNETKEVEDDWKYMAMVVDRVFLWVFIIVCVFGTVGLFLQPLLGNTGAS
Summary of the method: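 [3H]DA release from superfused rat striatal slices was evoked by 10 μM nicotine and tested across a full analogue concentration range. IC50 and Imax were derived from the concentration-response curves, with inhibition relative to the nicotine response in the absence of analogue. 4–6 independent experiments.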

[2] = target: Neuronal acetylcholine receptor subunit alpha-6 (Rattus norvegicus, UniProt P43143); assay: Antagonist activity at alpha6 nAChR in rat striatum assessed as inhibition of nicotine-induced [3H]dopamine release
Neuronal acetylcholine receptor subunit alpha-6, sequence (P43143 whole entry, the tested form may be a part): as above
Summary of the method: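 Superfused rat striatal slices preloaded with [3H]DA; release evoked by 10 μM nicotine. Screening used 100 nM analogue, with inhibition expressed as % of the nicotine response without analogue (≥3 independent experiments, each in duplicate). Compounds giving >40% inhibition had full concentration-response curves run to derive IC50 and Imax (4–6 independent experiments).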

[3] = target: Neuronal acetylcholine receptor subunit alpha-6 (Rattus norvegicus) (UniProt P43143); assay: Antagonist activity at alpha6 nAChR in rat striatum assessed as inhibition of nicotine-induced [3H]dopamine release at 100 nM relative to control
Summary of the method: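 Superfused rat striatal slices preloaded with [3H]DA. Nicotine-evoked [3H]DA release was elicited by 10 μM nicotine with 100 nM analogue present. Inhibition is expressed as a percentage of the nicotine response under control conditions without analogue. At least 3 independent experiments, each in duplicate.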

| SMILES | Imax [1] [%] | IC50 [2] [nM] | inhibition [3] [%] |
| --- | --- | --- | --- |
| c1ccc2c(c1)CCN(CCCCCCCCCCCCN1CCc3ccccc3C1)C2 | 76 | 8.59 |  |
| c1ccc2c(c1)CCN(CCCCCCCCCCN1CCc3ccccc3C1)C2 | 74 | 9.91 |  |
| CC1=CCCN(CCCCCCCCCCN2CCC=C(C)C2)C1 | 65 | 37.4 | 36 |
| c1ccc2c[n+](CCCCCCCCCC[n+]3ccc4ccccc4c3)ccc2c1 | 95 | 70 |  |
| c1ccc2c[n+](CCCCCc3cc(CCCCC[n+]4ccc5ccccc5c4)cc(CCCCC[n+]4ccc5ccccc5c4)c3)ccc2c1 |  |  | 28 |
| c1ccc2c(c1)CCN(CCCCCc1cc(CCCCCN3CCc4ccccc4C3)c(CCCCCN3CCc4ccccc4C3)cc1CCCCCN1CCc3ccccc3C1)C2 | 64 | 205 | 84 |
| OCCCc1ccc[n+](CCCCCc2cc(CCCCC[n+]3cccc(CCCO)c3)c(CCCCC[n+]3cccc(CCCO)c3)cc2CCCCC[n+]2cccc(CCCO)c2)c1 | 63 | 3 | 41 |
| C(#Cc1ccccc1C#CCCC[n+]1ccc2ccccc2c1)CCC[n+]1ccc2ccccc2c1 | 59 | 63 |  |
| Cc1ccc[n+](CCCCCCCCCCCC[n+]2cccc(C)c2)c1 | 63 | 2 |  |
| Cc1ccc[n+](CCCCCCCCCC[n+]2cccc(C)c2)c1 | 63 | 180 |  |
| Cc1ccc[n+](CCCC#Cc2cc(C#CCCC[n+]3cccc(C)c3)cc(C#CCCC[n+]3cccc(C)c3)c2)c1 | 67 | 0.2 | 40 |
| c1ccc2c[n+](CCCCCCCCCCCC[n+]3ccc4ccccc4c3)ccc2c1 | 53 | 40 |  |
| CC1=CCCN(CCCC#Cc2cc(C#CCCCN3CCC=C(C)C3)cc(C#CCCCN3CCC=C(C)C3)c2)C1 | 67 | 3.22 | 83 |
| C(#Cc1ccccc1C#CCCCN1CCc2ccccc2C1)CCCN1CCc2ccccc2C1 |  |  | 18 |
| c1ccc2c(c1)CCN(CCCCCc1cc(CCCCCN3CCc4ccccc4C3)cc(CCCCCN3CCc4ccccc4C3)c1)C2 | 58 | 0.35 | 58 |
| OCCCC1=CCCN(CCCCCc2cc(CCCCCN3CCC=C(CCCO)C3)c(CCCCCN3CCC=C(CCCO)C3)cc2CCCCCN2CCC=C(CCCO)C2)C1 | 64 | 30 | 40 |
| c1ccc2c[n+](CCCCCc3cc(CCCCC[n+]4ccc5ccccc5c4)c(CCCCC[n+]4ccc5ccccc5c4)cc3CCCCC[n+]3ccc4ccccc4c3)ccc2c1 | 52 | 56 |  |
| CC1=CCCN(CCCCCCCCCCCCN2CCC=C(C)C2)C1 | 60 | 0.95 | 50 |
